The full list was thinned out, with hits kept by preference.
ABCG2 inh: blocks JC-1 efflux by human ABCG2 transporter | Q9UNQ0 | IgMXP3 cells, flow cytometry | inhibition, % at 6.6 µM | actives 0.1% (n = 190,000) | AID 1325;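 active means inhibition above 80%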;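 further: 0% = DMSO and 100% = nicardipine control wells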
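Test system: ABCG2 IgMXP3 and barcoded ABCB1 CCRF-Adr cell mix; Schedule: cells with compound and JC-1, 10 min at 25 °C, rotating, no wash; Technique: flow cytometry of retained JC-1 fluorescence; Measure: % inhibition of efflux relative to nicardipine and DMSO; Controls: nicardipine high and DMSO low controls.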
PKD1 inh: inhibitors of human PKD1 kinase; Q15139; actives 0.056% (n = 200,000); AID 797; inhibition, % (no concentration beside the values); PKD1 kinase fluorescence polarization assay
Target sequence (Q15139 whole entry, looked up): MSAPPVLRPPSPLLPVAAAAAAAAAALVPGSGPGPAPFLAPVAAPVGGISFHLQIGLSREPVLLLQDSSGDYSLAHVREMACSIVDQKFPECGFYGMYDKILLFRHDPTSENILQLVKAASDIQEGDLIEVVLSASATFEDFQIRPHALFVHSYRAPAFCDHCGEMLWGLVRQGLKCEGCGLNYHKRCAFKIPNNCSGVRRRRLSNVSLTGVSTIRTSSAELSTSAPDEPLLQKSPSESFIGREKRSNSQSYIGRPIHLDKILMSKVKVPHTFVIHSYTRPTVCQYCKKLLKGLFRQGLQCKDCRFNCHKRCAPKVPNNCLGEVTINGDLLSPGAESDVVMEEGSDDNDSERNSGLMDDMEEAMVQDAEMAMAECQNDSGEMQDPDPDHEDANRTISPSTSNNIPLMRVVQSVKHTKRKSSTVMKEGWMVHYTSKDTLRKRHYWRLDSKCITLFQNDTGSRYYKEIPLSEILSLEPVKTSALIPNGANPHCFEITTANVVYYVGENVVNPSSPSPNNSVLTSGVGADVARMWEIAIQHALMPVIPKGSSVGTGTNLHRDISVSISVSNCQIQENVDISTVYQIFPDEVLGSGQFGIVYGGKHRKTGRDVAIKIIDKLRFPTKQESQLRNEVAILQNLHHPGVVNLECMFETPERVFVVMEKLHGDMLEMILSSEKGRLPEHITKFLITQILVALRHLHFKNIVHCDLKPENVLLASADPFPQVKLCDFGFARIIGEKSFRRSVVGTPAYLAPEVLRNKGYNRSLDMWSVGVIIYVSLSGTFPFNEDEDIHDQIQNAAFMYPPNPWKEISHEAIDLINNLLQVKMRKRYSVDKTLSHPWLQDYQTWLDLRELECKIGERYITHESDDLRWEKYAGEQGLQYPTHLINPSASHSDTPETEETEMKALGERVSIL
Lmaj promast: inhibitors of Leishmania major promastigote growth | Leishmania major promastigotes, resazurin fluorescence viability | inhibition, % at 10 µM | actives 9% (n = 200,000);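 further: promastigotes grown with compound for 44 hours at 28 °C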
GSH bead fluor: GSH bead compound fluorescence profile; GSH beads flow cytometry, compound fluorescence 488/530 nm; hits give high values; fluorescence (KMESF) at 10 µM; actives 0.25% (n = 190,000); AID 1776; in the data active means fluorescence above about 89;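 further: glutathione beads carrying GST-tagged Bcl family fusion proteins plus one bare bead set; values are compound well signal with DMSO vehicle wells as background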
Avidin fluor: avidin bead compound fluorescence profile; actives 0.38% (n = 220,000); fluorescence (KMESF) at 10 µM; Avidin beads, compound fluorescence 488/530 nm, flow cytometry; hits give high values; AID 1775; in the data active means fluorescence above about 47
ABCB1 inh: human ABCB1 inhibition, ABCG2 as counter-screen; inhibition, % at 6.6 µM; AID 1326; actives 0.067% (n = 190,000); CCRF-Adr cells, JC-1 efflux, flow cytometry; in the data active means inhibition above about 40%;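 further: 0% = vehicle and 100% = reference inhibitor; higher value means more JC-1 retained so stronger ABCB1 efflux block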
Active calls of the source: *; . = no result given. Unless noted, no stated cut-off is given here; in the data, active means inhibition above about 50%; inactive means the rest.

SMILES	ABCG2 inh	PKD1 inh	Lmaj promast	GSH bead fluor	Avidin fluor	ABCB1 inh
CCOc1ccc(NC(=O)CN2CCN(C3c4ccccc4-c4ccccc43)CC2)cc1	2	0	90*	17	4	1
COc1ccc(Cl)cc1C(=O)Nc1cccc(-c2ccc3nncn3n2)c1	2	3	-7	.	24	0
O=C(O)CC1S/C(=N/N=C/C=C/c2ccccc2[N+](=O)[O-])NC1=O (stereo not given)	16	-4	29	3	9	1
CC(=O)N1CCN(Cc2nc3cc(NC(=O)NC4CCCCC4)ccc3n2C)CC1	0	-5	-2	19	9	0
COc1ccccc1C(=O)N1CCNC(=O)C1CC(=O)Nc1cccc(C)c1 (stereo not given)	0	6	1	10	143*	0
O=C(Nc1nnc(C2CC2)o1)c1ccc(S(=O)(=O)N2CCCc3ccccc32)cc1	1	-13	99*	26	7	0
CC1=CC(C)(C)[N+](C)(C)c2ccccc21	0	-3	-6	9	10	0
COc1ccc(/C=C(\C#N)C(=O)NCC2CCCO2)cc1OC (stereo not given)	14	4	10	23	8	2
Cc1ccc(-c2nc(SCC(=O)NCCN3C(=O)CSC3=O)[nH]c2-c2ccc(C)cc2)cc1	49	-5	81*	37	12	2
O=C(C1=C[C@H](c2csc3ccccc23)C[C@H](OCc2ccc(CO)cc2)O1)N1CCN(Cc2ccc3c(c2)OCO3)CC1	3	2	66*	19	5	6
CCS(=O)(=O)N1CCN(C2CCC(c3ccccc3)CC2)CC1 (stereo not given)	26	13	99*	15	15	0
COc1cc(CNC(C)(C)C)cc(Br)c1OCc1cccs1	-3	4	86*	11	24	0
CCOC(=O)c1nc(Nc2ccc(N3CCC(C)CC3)cc2)c2ccccc2n1	-3	0	53*	16	5	-1
COc1ccc(CCNC(=O)CSc2nnc(-c3ccc(F)cc3)c3ccccc23)cc1OC	12	-2	65*	5	14	4
CCOc1nc(Nc2ccc(F)cc2)nc(N2CCN(c3ccc(OC)cc3)CC2)n1	43	-4	70*	23	12	3
N#C/C(=C\c1ccc(-c2ccc(Br)cc2)o1)C(=O)NCCc1c[nH]c2ccccc12	-7	-8	5	12	12	0
Cn1c(-c2c(N)n(CCCc3ccccc3)c3nc4ccccc4nc23)nc2ccccc21	6	-7	98*	13	10	1
O=C(N=Nc1c(O)[nH]c2ccc([N+](=O)[O-])cc12)c1ccccc1[N+](=O)[O-]	.	.	.	.	4	.
COC(=O)c1cc(C(=O)Cc2ccccc2)c[nH]1	11	-4	-5	22	10	0
CCN(CC(=O)NCc1ccccc1Cl)CC(=O)Nc1c(F)cccc1F	.	.	.	.	9	.
Cc1cc(C)n(C(=O)C23CC4CC(CC(C4)C2)C3)n1	0	-3	1	25	12	0
Cc1[nH]ncc1-c1ccccc1Cl	.	.	.	.	7	.
CCOC(=O)c1ccc2ncc(C(=O)OCC)c(Nc3ccc(N4CCOCC4)cc3)c2c1	43	2	74*	17	15	28
O=C(CN1C(=O)COc2ccccc21)N(Cc1cccnc1)Cc1cccc(F)c1	2	-6	95*	55	8	1
COC(=O)c1cn(Cc2ccccn2)c(=O)c2ccccc12	-1	-6	-4	15	6	0
SMILES	ABCG2 inh	PKD1 inh	Lmaj promast	GSH bead fluor	Avidin fluor	ABCB1 inh
COc1ccc(NC(=S)N(CCCN2CCCCCC2)Cc2cccs2)cc1	6	-4	97*	21	10	0
O=C(COC(=O)C1CC(=O)N(Cc2ccccc2)C1)c1ccc(F)cc1 (stereo not given)	1	-2	-6	16	23	0
C1CCN(c2nc(N3CCCCC3)nc(N3CCNCC3)n2)CC1	3	-6	68*	14	18	1
CCCn1c(=N)n(CC(=O)c2ccco2)c2ccccc21	0	-17	14	5	8	0
COc1ccc(OC)c(NC(=S)N2CCN(C/C=C/c3ccccc3)CC2)c1	1	-5	29	25	12	0
COc1cc(CNCc2ccncc2)cc(Br)c1OCc1ccccc1F	7	-8	98*	78	10	2
O=C(N/N=C/c1cn(-c2ccccc2)nc1-c1ccc([N+](=O)[O-])cc1)c1ccncc1	.	.	.	.	7	.
FC(F)(F)C(F)(F)C(F)(F)c1nnc2ccc(N3CCOCC3)nn12	5	0	-2	7	13	1
CC(NC(=O)c1ccccc1)C(=O)OCC(=O)N1c2ccccc2Sc2ccccc21 (stereo not given)	5	-7	35	5	9	2
Cc1ccc(NC(=O)c2ccc(NCCCN3CCC(C)CC3)c([N+](=O)[O-])c2)cc1F	7	5	84*	16	14	1
CC1C2=C(CCCC2=O)N(c2cccc3ccccc23)C2=C1C(=O)CCC2	.	2	55*	.	.	.
O=C(CN1CCCCCCC1)N/N=C/c1ccc(F)c(F)c1	6	-11	97*	8	18	0
O=C(NCc1ccccn1)c1cc(-c2ccc(-c3ccccc3)cc2)nc2ccccc12	0	-6	-2	16	6	1
CCOc1ccc(C(=O)Nc2sc3c(c2C(=O)OC)CC(C)(C)NC3(C)C)cc1	1	6	94*	18	6	2
C/C(=N/OCc1ccc(Br)cc1)c1ccccn1	1	6	-5	17	10	0
Cn1c(=O)n(Cc2ccc(Cl)cc2)c(=O)c2c1nc1n2CCN1Cc1ccco1	7	-1	23	3	8	1
Oc1ccc(/C=N/Nc2nccnc2Cl)c(O)c1	-1	-1	100*	11	26	0
COc1ccc(N(CC(=O)NC2CCCCC2)S(=O)(=O)c2cccnc2)cc1	5	6	-1	23	2	3
O=[N+]([O-])c1cc(S(=O)(=O)C(F)(F)F)ccc1Sc1nc2ccccc2[nH]1	-1	-6	100*	37	7	0
CCOC(=O)N1CCN(S(=O)(=O)c2ccc(C(=O)Nc3ccc4c(c3)C(=O)NC4=O)cc2)CC1	0	-6	56*	4	15	0
O=C(NC1CC2CCCC(C1)N2S(=O)(=O)c1ccccc1)C1CCCCC1 (stereo not given)	1	-6	20	13	29	1
CCC(=O)Nc1cc(-c2nn(C)c(=O)c3ccccc23)ccc1OC	6	6	8	27	7	1
Nc1sc2c([n+]1CCCS(=O)(=O)[O-])CCCC2	0	2	-15	14	11	0
